TRPC6 inhibitor = mouse TRPC6 channel inhibitors, primary screen, cell-based, HEK293, membrane potential dye. AID 2553, 2010. hit rate 1.1% among 310,000. B-score at 10 µM. Short transient receptor potential channel 6 (Mus musculus), Q61143. ACh-evoked depolarization; hits give low values;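 active means B-score under library mean minus 3 SD, initial fluorescence not abnormally high, positive integrated signal ratio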;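 further: B-score derived from integrated fluorescence ratio over the kinetic read; more negative B-score means stronger inhibition of depolarization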
TRPC4 inh = inhibitors of mouse TRPC4 channel, primary screen, Fluo4 calcium, HEK293 TRPC4beta/mu-opioid cells | Short transient receptor potential channel 4 (Mus musculus), Q9QUQ5 | DAMGO-evoked Fluo4 calcium flux; hits give low values | B-score at 10 µM | hit rate 0.39% among 300,000;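 active means B-score over 3 SD under the library average, no early fluorescence shift, positive overall ratio signal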
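test system = HEK293 cells with stable TRPC4beta plus mu-opioid receptor expression | detection = Fluo4 Ca2+ flux fluorescence | read-out = integrated fluorescence ratio relative to baseline, converted to per-well B score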
TRPC6 activator = mouse TRPC6 channel activators, primary screen, cell-based, HEK293, membrane potential dye | HEK293-TRPC6 membrane potential dye fluorescence; hits give high values | B-score at 10 µM | hit rate 0.13% among 310,000 | AID 2550, 2010 | Short transient receptor potential channel 6 (Mus musculus), Q61143;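 active means B-score of the integrated fluorescence ratio above library mean plus 3 SD, and starting fluorescence ratio within library mean plus 5 SD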;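 further: higher score means more depolarization so channel activation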
TRPC4 act = activators of mouse TRPC4 channel, primary screen, Fluo4 calcium, HEK293 TRPC4beta/mu-opioid cells. Short transient receptor potential channel 4 (Mus musculus), Q9QUQ5. Fluo4 calcium fluorescence; hits give high values. B-score at 10 µM. hit rate 0.49% among 310,000;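 active means B-score above 5 SD of library B-scores, and initial fluorescence ratio not above library mean plus 5 SD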;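 further: positive B-score marks a calcium rise read as TRPC4 activation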
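system = HEK293 cells stably co-expressing mouse TRPC4beta and mu-opioid receptor | schedule = Fluo4 dye loading 45 min at room temperature, 110 s recording | measure = B-scored integrated calcium fluorescence ratio | signal = Fluo4 calcium-sensitive dye fluorescence, kinetic, 1 Hz baseline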
TRPC4 PAM = positive allosteric modulators of TRPC4, primary screen, cell-based, mouse TRPC4beta, HEK293 mu-opioid, Fluo-4 calcium; Short transient receptor potential channel 4 (Mus musculus), Q9QUQ5; B-score at 10 µM; AID 2227, 2009; DAMGO EC20, Fluo-4 Ca2+ flux; hits give high values; hit rate 0.42% among 310,000;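 active means B-score of calcium response area above 5 SD of library B-scores, with initial fluorescence ratio within 5 SD of library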;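 further: B-score of integrated fluorescence ratio over time as area under calcium response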
TRPC4 spec 2 = mouse TRPC4 off-target activity of TRPC6 inhibitors, second screen; shares compounds with TRPC6 inhibitor; HEK293 TRPC4/MOR, membrane potential dye fluorescence; channel activated by saturating DAMGO dose; inhibition, % at 10 µM; hit rate 42% among 920; AID 2776;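 active means compounds whose fluorescence signal differed from control wells by over 3 SD, either direction, in both duplicate plates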
TRPC4 spec = mouse TRPC4 modulation by TRPC6 hits, confirmation, selectivity assay for TRPC6 inhibitor project, cell-based, HEK293 TRPC4/mu-opioid, membrane potential dye; shares compounds with TRPC6 inhibitor; membrane potential fluorescence; activity change, negative = inhibition, % at 10 µM; hit rate 61% among 920; AID 2777, 2010;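 active means rise or fall in signal beyond 3 SD of buffer-only wells in both replicate plates, either sign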;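 further: integrated kinetic ratio of fluorescence range over baseline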
HEK293 MPD ctr 2-1 = nonspecific membrane potential effects, parental HEK293, confirmation, counter-screen for TRPC6 inhibitor project, cell-based, second counter screen. shares compounds with TRPC6 inhibitor. parental HEK293 membrane potential dye fluorescence; maximal acetylcholine challenge after compound addition. signal change vs control, % at 10 µM. hit rate 31% among 920. AID 2779, 2010;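 active means membrane potential signal moving either way by over 3 SD of the maximum-effect control, in both duplicate plates, meaning non-specific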
HEK293 MPD ctr-1 = membrane potential modulation in parental HEK293, confirmation, counter-screen for TRPC6 inhibitor project, cell-based | hit rate 60% among 920 | parental HEK293 membrane potential dye fluorescence | membrane potential signal change, % at 10 µM | shares compounds with TRPC6 inhibitor;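 active means membrane potential signal shifting up or down by more than 3 SD of buffer-only wells, on both duplicate plates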
HEK293 MPD ctr-2 = parental HEK293 membrane potential modulation, confirmation, counter-screen for TRPC6 modulator project, cell-based; membrane potential dye fluorescence; shares compounds with TRPC6 inhibitor; membrane potential signal change, % at 10 µM; hit rate 51% among 2,400;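 active means membrane potential signal moves up or down beyond 5 SD from buffer-only wells, on both duplicate plates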
HEK293 MPD ctr 2-2 = second counter-screen for TRPC6 modulators: effect in parental HEK293 cells; shares compounds with TRPC6 inhibitor; membrane potential dye fluorescence; after compound, maximal acetylcholine stimulation; inhibition, % at 10 µM; hit rate 14% among 2,400;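 active means membrane potential signal drops by more than 5 SD from the mean control signal, in both duplicate plates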;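 further: plate controls were acetylcholine ECmax control wells for no effect and buffer only wells for full effect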
TRPC4/MOR mod = TRPC4 modulation by TRPC6 hit compounds, confirmation, selectivity assay for TRPC6 modulator project, cell-based, HEK293 TRPC4/mu-opioid, membrane potential dye, mouse; shares compounds with TRPC6 inhibitor; membrane potential fluorescence; percent change from control (negative = decrease, positive = increase), % at 10 µM; hit rate 69% among 2,400; AID 488927, 2010;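 active means membrane potential signal moved up or down beyond 5 SD of buffer control wells, in both duplicate plates, actives on both sides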;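 further: plate controls were assay buffer wells for no effect and DAMGO maximal-effect wells for full effect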
TRPC4/MOR inh 2 = second check of whether TRPC6 modulators also affect mouse TRPC4 | shares compounds with TRPC6 inhibitor | HEK293 TRPC4/mu-opioid, membrane potential dye fluorescence; stimulated with maximal-effect DAMGO | inhibition, % at 10 µM | hit rate 55% among 2,400;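 active means drop in membrane potential signal beyond 5 SD of the control wells in both duplicate plates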;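 further: TRPC4 counter screen for TRPC6 hits run under conditions tuned for TRPC6 not TRPC4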
TRPC6 inh conf = mouse TRPC6 channel inhibitors, confirmation, HEK293 cells, membrane potential dye, duplicate. hit rate 43% among 3,300. inhibition, % at 10 µM. ACh-evoked depolarization. shares compounds with TRPC6 inhibitor;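 active means fluorescence ratio falls more than 5 SD below the full-stimulation control mean, in both duplicate runs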;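 further: integrated fluorescence ratio of peak minus minimum over baseline after agonist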
TRPC6 act confirm = mouse TRPC6 channel activators, confirmation, HEK293 cells, membrane potential dye, duplicate; shares compounds with TRPC6 inhibitor; AID 488961, 2010; HEK293-TRPC6 membrane potential dye fluorescence, FDSS; activation, % at 10 µM; hit rate 11% among 2,800;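 active means ratio signal rise beyond 5 SD above unstimulated control wells' mean, seen in both duplicate runs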;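 further: plate controls were buffer EC0 wells for no effect and acetylcholine ECmax response for full effect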
Numbers without * were called inactive; i = inactive; x = not tested or not shown. Shown are actives, neighbours in structure and some others; about 2.3% of the full set was active somewhere.

SMILES	TRPC6 inhibitor	TRPC4 inh	TRPC6 activator	TRPC4 act	TRPC4 PAM	HEK293 MPD ctr-2	HEK293 MPD ctr 2-2	TRPC4/MOR mod	TRPC4/MOR inh 2	TRPC6 inh conf	TRPC6 act confirm	others
COc1ccc(S(=O)(=O)N2CCN(c3cc(-c4ccccc4)nc4ncnn34)CC2)cc1	i	i	i	i	i	x	x	x	x	x	x
Cc1nn(-c2ccccc2)c(N2CCCC2)c1/C=N/Nc1ccc(S(N)(=O)=O)cc1[N+](=O)[O-]	-5.53*	i	i	i	i	i	i	-10.0%*	54.0%*	i	i
CCc1nc(SCC(=O)Nc2ccc(OC)cc2[N+](=O)[O-])n[nH]1	i	i	i	i	i	x	x	x	x	x	x
c1ccc(C(c2ccccc2)c2noc(CN3CCN(C4CCCC4)CC3)n2)cc1	-5.17*	i	i	i	i	124.0%*	i	15.0%*	i	i	x
CCOc1nc(C)cc(C)c1S(=O)(=O)c1cccc(Cl)c1	i	i	i	i	i	x	x	x	x	x	x
S=c1sc2ccccc2n1CCc1ccncc1	i	i	i	i	i	x	x	x	x	x	x
COc1ccc2c(c1)C(C)=CC(C)(C)N2S(=O)(=O)c1ccc(NC(C)=O)cc1	i	i	13.8*	i	i	i	i	10.5%*	i	i	i
COc1ccc(-c2cn3cc(C)ccc3n2)cc1OC	-7.57*	i	i	i	i	x	x	x	x	i	i	TRPC4 spec 2=i;TRPC4 spec=-9.8%*;HEK293 MPD ctr 2-1=-27.5%*;HEK293 MPD ctr-1=i
CN1CCN(c2ccc(NC(=O)COc3ccc4ccccc4c3)cc2)CC1	i	i	i	i	i	x	x	x	x	x	x
C=CCn1c(N)cc(=O)nc1SC(C)C(=O)Nc1ccc(C(=O)OCC)cc1 (configuration not stated)	i	i	i	i	i	x	x	x	x	x	x
CCN(Cc1ccncc1)S(=O)(=O)c1ccc(C(C)=O)cc1	i	i	i	i	i	x	x	x	x	x	x
CCc1ccc2c(c1)C1(NN=C(c3ccc(C)cc3)S1)C(=O)N2 (configuration not stated)	i	i	i	i	i	x	x	x	x	x	x
O=C(c1ccc(C(=O)N2CCCc3ccccc32)s1)N1CCCc2ccccc21	-6.61*	i	i	i	i	x	x	x	x	i	x	TRPC4 spec 2=i;TRPC4 spec=3.9%*;HEK293 MPD ctr 2-1=i;HEK293 MPD ctr-1=3.6%*
Cc1ccc2c(ccn3cc4c(c(=O)n(C)c(=O)n4C)c23)c1	-7.2*	i	i	i	i	x	x	x	x	i	i	TRPC4 spec 2=i;TRPC4 spec=-25.0%*;HEK293 MPD ctr 2-1=i;HEK293 MPD ctr-1=-325.0%*
Cc1ccc(O)c(Nc2c3ccccc3nc3ccccc23)c1	-5.59*	i	i	i	i	-92.0%*	i	-18.5%*	60.0%*	i	i
Cc1c2c(n3c(nc4ccccc43)c1C#N)N(CCCN(C)C)CC2	-8.35*	i	i	i	i	-314.5%*	98.0%*	-56.5%*	62.5%*	68.0%*	i
CC(=O)/C(C(=N)N1CCN(C(c2ccccc2)c2ccccc2)CC1)=C(\C)O	-6.97*	i	i	i	i	x	x	x	x	i	i	TRPC4 spec 2=i;TRPC4 spec=i;HEK293 MPD ctr 2-1=i;HEK293 MPD ctr-1=i
CCn1c(NCc2ccc(N(C)C)cc2)nc2ccccc21	-5.31*	i	i	i	i	i	i	-14.0%*	46.0%*	i	i
CCn1ccc2cc(OC)ccc2c1=S	i	i	i	i	i	x	x	x	x	x	x
CCN(CC)C(=O)N1CCn2c(nc3ccccc32)C1	-5.47*	i	i	i	i	i	i	11.5%*	i	i	i
COCCn1cnnc1SCC(=O)Nc1cc(OC)c([N+](=O)[O-])cc1C	i	i	i	i	i	x	x	x	x	x	x
CS(=O)(=O)N(CC(=O)N1CCN(c2ccccc2)CC1)Cc1ccc(Cl)cc1	-5.63*	i	i	i	i	i	i	13.0%*	i	i	i
COc1ccc(CN(C(=O)CCC(=O)Nc2cc(C)on2)C(C(=O)NC(C)(C)C)c2cccc(OC)c2OC)cc1 (configuration not stated)	i	i	i	i	i	x	x	x	x	x	x

Screening results from PubChem.
